Format in all cases: functional
The subject of one experiment is Pseudomonas aeruginosa. The experiment in a line: Antibacterial activity against Pseudomonas aeruginosa CIP A22 assessed as bacterial growth inhibition incubated for 24 hrs by optical density based microplate reader analysis. In short, it runs like this: (§1)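 Broth microdilution in LB per CLSI, in triplicate; compounds dissolved in DMSO (stock 5 mg/mL; gentamicin stock 10 mg/mL as positive control), serially diluted 1:2. Wells inoculated with 10⁶ CFU/mL, incubated 24 h at 37 °C, with solvent as negative control. OD 630 nm read before and after incubation; MIC taken as the lowest-concentration clear well. Wells also plated on LB agar for 24 h at 37 °C.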

The test system of experiment [1] is Staphylococcus aureus. The experiment in a line: Antibacterial activity against methicillin resistant Staphylococcus aureus DSM 13661 assessed as bacterial growth inhibition incubated for 24 hrs by optical density based microplate reader analysis. A digest of the protocol:
(§2)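 Broth microdilution per CLSI, in triplicate: compounds as 5 mg/mL DMSO stocks (gentamicin 10 mg/mL stock as positive control), serially diluted 1:2 in LB. Wells inoculated with 10⁶ CFU/mL, 24 h at 37 °C, solvent-only negative control. OD630 read before and after incubation. MIC taken as the lowest-concentration clear well, i.e. no visible growth.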

Experiment [2] deals with Staphylococcus aureus. Description: Antibacterial activity against Staphylococcus aureus CIP 53.156 assessed as bacterial growth inhibition incubated for 24 hrs by optical density based microplate reader analysis. In short, it runs like this: as §1
A further experiment relates to Escherichia coli. The experiment in a line: Antibacterial activity against […] Escherichia coli CIP 54.8 assessed as bacterial growth inhibition incubated for 24 hrs by optical density based microplate reader analysis. A digest of the protocol:
as §2

The subject of experiment [3] is Staphylococcus epidermidis. Description: Antibacterial activity against Staphylococcus epidermidis CIP 53.124 assessed as bacterial growth inhibition incubated for 24 hrs by optical density based microplate reader analysis. In short, it runs like this:
as §1

For a further experiment, the system named is Huh-7. Description: Cytotoxicity against human Huh-7 cells assessed as cell growth inhibition measured after 24 hrs by MTS assay. A digest of the protocol: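 Huh-7 cells (DMEM with glutaMAX-I, 10% FBS, 37 °C, 5% CO₂), 6×10^4 per well, allowed 16 h before 24 h exposure to increasing compound concentrations (DMSO stocks 100 mM). Viability by MTS, formazan absorbance at 490 nm; CC50 derived. Mean ± SEM of 3 experiments.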
(In general: Tetrazolium assays rely on reduction of a dye to a coloured formazan, in cell work by metabolically active cells.)

Among the data in ChEMBL document CHEMBL5252608, “Eremoxylarins D-J, Antibacterial Eremophilane Sesquiterpenes Discovered from an Endolichenic Strain of Xylaria hypoxylon” (J Nat Prod, 2023) are MIC and CC50 values, retold here.

≈ marks a conversion by molar mass, not a printed value.

A word on the MIC: it is the least concentration at which growth counts as inhibited. In the case of GENTAMICIN, the MIC is 1.95 µg/mL in the experiment with Pseudomonas aeruginosa; 250 µg/mL in the experiment with Staphylococcus aureus [1]; 3.91 µg/mL in the experiment with Staphylococcus aureus [2]; 3.91 µg/mL in the experiment with Escherichia coli; greater than 250 µg/mL in experiment [3].

The term CC50 denotes the concentration that lowers cell viability or growth by half. Consider `C=C(C=O)[C@H]1CC=C2[C@H](OC(=O)/C(C)=C/C=C/CCCCC)CC[C@H](C(=O)O)[C@@]2(C)C1`, for which the MIC with Pseudomonas aeruginosa is greater than 50 µg/mL; in the experiment with Staphylococcus aureus [1], 3.1 µg/mL (≈ 7.23 µM); with Staphylococcus aureus [2], 1.56 µg/mL (≈ 3.64 µM); with Escherichia coli it was greater than 50 µg/mL; in experiment [3], 3.1 µg/mL (≈ 7.23 µM). Also, the CC50 in the experiment on Huh-7 amounted to 184 µM.

As for `C=C(C=O)[C@H]1CC=C2[C@H](OC(=O)/C(C)=C/CCCCCCC)CC[C@H](C(=O)O)[C@@]2(C)C1`, the MIC in the experiment with Pseudomonas aeruginosa is greater than 50 µg/mL; in the experiment on Staphylococcus aureus [1], 1.56 µg/mL (≈ 3.62 µM); with Staphylococcus aureus [2] it was 0.39 µg/mL (≈ 0.906 µM); in the experiment with Escherichia coli it was greater than 50 µg/mL; in experiment [3], 1.56 µg/mL (≈ 3.62 µM). Besides, in the experiment on Huh-7, the 50% cytotoxic concentration (CC50) was 48.1 µM.
